Activity calls are given as the source filed them. The rule behind the calls is not given here.
What was measured:
SW-620 [1] = assay: Inhibition of proto-oncogene protein Wnt/beta-catenin in human SW620 cells assessed as downregulation of vimentin protein expression at 6 uM after 24 hrs by Western blot analysis relative to control; assay type: cell-based
Method in brief: (§1)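 10^6 cells/well in six-well plates treated 24 h with compound (6 μM SW620; 10 μM HCT116 lines) or DMSO control. Lysed 1 h on ice in Tris/NaCl/Triton/deoxycholate buffer with phosphatase and protease inhibitors; 50−75 μg protein on 8−10% SDS-PAGE, PVDF, primary antibodies 1:1000 overnight 4 °C, HRP secondaries 1:10 000, chemiluminescence; β-actin loading control; three independent experiments.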

SW-620 [2] = assay: Inhibition of proto-oncogene protein Wnt in human SW620 cells assessed as downregulation of p300 protein expression at 6 uM after 24 hrs by Western blot analysis; assay type: cell-based; method in brief: as §1
SW480 [3] = assay: Cytotoxicity against human SW480 cells assessed as cell viability after 48 hrs by MTT assay; assay type: functional, cell-based
Method in brief: (§2)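 Cells seeded at 5000/well in 96-well plates, adhered overnight, then exposed to compound for 24 or 48 h (0−20 μM for SW480/SW620; 0−30 μM for HCT116 p53+/+ and p53−/−). MTT (5 mg/mL) added for 3.5 h, formazan dissolved in DMSO, OD read at 570 nm with 655 nm reference. Means ± SE from three independent experiments; IC50 derived from viability curves.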

SW480 [4] = assay: Inhibition of proto-oncogene protein Wnt in human SW480 cells assessed as downregulation of Bcl9l protein expression at 6 to 10 uM after 24 hrs by Western blot analysis; assay type: cell-based
SW-620 [5] = assay: Cytotoxicity against human SW620 cells assessed as cell viability after 24 hrs by MTT assay; assay type: functional, cell-based; method in brief: as §2
SW-620 [6] = assay: Inhibition of proto-oncogene protein Wnt/beta-catenin in human SW620 cells assessed as downregulation of c-Myc protein expression at 6 uM after 24 hrs by Western blot analysis relative to control; assay type: cell-based; method in brief: as §1
HCT-116 [7] = assay: Inhibition of proto-oncogene protein Wnt in human HCT116 cells expressing p53 assessed as downregulation of beta-catenin protein expression at 10 uM after 24 hrs by Western blot analysis relative to control; assay type: cell-based; method in brief: as §1
HCT-116 [8] = assay: Inhibition of proto-oncogene protein Wnt/beta-catenin in p53-deficient human HCT116 cells assessed as downregulation of TCF/LEF promoter transcriptional activity at 5 to 10 uM after 24 hrs by TOPFlash/FOPFlash luciferase reporter gene assay; assay type: cell-based
Method in brief: (§3)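 3 × 10^4 cells/well transfected with TOPFlash or FOPFlash plus Renilla plasmids (200 ng) by lipofectin in serum- and antibiotic-free DMEM. After 6 h, compound added in complete DMEM for 24 h (SW620 1−3 μM; HCT116 lines 5 and 10 μM), DMSO control. Dual luciferase read by photon counting, firefly normalized to Renilla; means ± SE, three independent experiments, Student t-test.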

SW-620 [9] = assay: Inhibition of proto-oncogene protein Wnt in human SW620 cells assessed as downregulation of beta-catenin protein expression at 6 uM after 24 hrs by Western blot analysis; assay type: cell-based; method in brief: as §1
SW480 [10] = assay: Cytotoxicity against human SW480 cells assessed as cell viability after 24 hrs by MTT assay; assay type: functional, cell-based; method in brief: as §2
SW-620 [11] = assay: Inhibition of proto-oncogene protein Wnt in human SW620 cells assessed as downregulation of TCF7L2 protein expression at 6 uM after 24 hrs by Western blot analysis; assay type: cell-based; method in brief: as §1
SW-620 [12] = assay: Inhibition of proto-oncogene protein Wnt/beta-catenin in human SW620 cells assessed as downregulation of cyclin D1 protein expression at 6 uM after 24 hrs by Western blot analysis relative to control; assay type: cell-based; method in brief: as §1
SW-620 [13] = assay: Inhibition of proto-oncogene protein Wnt in human SW620 cells assessed as downregulation of Bcl9l protein expression at 6 uM after 24 hrs by Western blot analysis; assay type: cell-based; method in brief: as §1
SW-620 [14] = assay: Upregulation of HBP1 protein expression in human SW620 cells at 6 uM after 24 hrs by Western blot analysis relative to control; assay type: functional; method in brief: as §1
HCT-116 [15] = assay: Inhibition of proto-oncogene protein Wnt/beta-catenin in human HCT116 cells expressing p53 assessed as downregulation of TCF/LEF promoter transcriptional activity at 5 to 10 uM after 24 hrs by TOPFlash/FOPFlash luciferase reporter gene assay; assay type: cell-based; method in brief: as §3
SW480 [16] = assay: Inhibition of proto-oncogene protein Wnt in human SW480 cells assessed as downregulation of p300 protein expression at 6 to 10 uM after 24 hrs by Western blot analysis; assay type: cell-based
SW480 [17] = assay: Inhibition of proto-oncogene protein Wnt/beta-catenin in human SW480 cells assessed as downregulation of mutant TCF/LEF promoter transcriptional activity at 1 to 3 uM after 24 hrs by FOPFlash luciferase reporter gene assay; assay type: cell-based
HCT-116 [18] = assay: Upregulation of HBP1 protein expression in human HCT116 cells expressing p53 at 10 uM after 24 hrs by Western blot analysis; assay type: functional, cell-based; method in brief: as §1
SW480 [19] = assay: Inhibition of proto-oncogene protein Wnt in human SW480 cells assessed as downregulation of beta-catenin protein expression at 6 to 10 uM after 24 hrs by Western blot analysis; assay type: cell-based
HCT-116 [20] = assay: Upregulation of HBP1 protein expression in p53-deficient human HCT116 cells at 10 uM after 24 hrs by Western blot analysis; assay type: functional, cell-based; method in brief: as §1
HCT-116 [21] = assay: Cytotoxicity against p53-deficient human HCT116 cells assessed as cell viability after 24 hrs by MTT assay; assay type: functional, cell-based; conditions: HCT-116, 24 h; method in brief: as §2
HCT-116 [22] = assay: Inhibition of proto-oncogene protein Wnt in p53-deficient human HCT116 cells assessed as downregulation of beta-catenin protein expression at 10 uM after 24 hrs by Western blot analysis relative to control; assay type: cell-based; method in brief: as §1
HCT-116 [23] = assay: Cytotoxicity against human HCT116 cells expressing p53 assessed as cell viability after 24 hrs by MTT assay; assay type: functional, cell-based; conditions: HCT-116, 24 h; method in brief: as §2
SW-620 [24] = assay: Inhibition of proto-oncogene protein Wnt/beta-catenin in human SW620 cells assessed as downregulation of TCF/LEF promoter transcriptional activity after 24 hrs by TOPFlash luciferase reporter gene assay; assay type: cell-based; method in brief: as §3
SW-620 [25] = assay: Cytotoxicity against human SW620 cells assessed as cell viability after 48 hrs by MTT assay; assay type: functional, cell-based; method in brief: as §2
SW-620 [26] = assay: Inhibition of proto-oncogene protein Wnt/beta-catenin in human SW620 cells assessed as downregulation of mutant TCF/LEF promoter transcriptional activity at 1 to 3 uM after 24 hrs by FOPFlash luciferase reporter gene assay; assay type: cell-based; method in brief: as §3
SW480 [27] = assay: Inhibition of proto-oncogene protein Wnt in human SW480 cells assessed as downregulation of TCF7L2 protein expression at 6 to 10 uM after 24 hrs by Western blot analysis; assay type: cell-based
SW480 [28] = assay: Inhibition of proto-oncogene protein Wnt/beta-catenin in human SW480 cells assessed as downregulation of TCF/LEF promoter transcriptional activity after 24 hrs by TOPFlash luciferase reporter gene assay; assay type: cell-based

Structure (SMILES): CC1=CC(=O)c2c(O)cccc2C1=O [PLUMBAGIN]
- inhibition (SW-620 [1]): 50%
- inhibition (SW-620 [2]): Active
- Activity (SW480 [3]): Dose-dependent effect
- IC50 (SW480 [3]; SW480, 48 h): 7.3 µM
- inhibition (SW480 [4]): Active
- Activity (SW-620 [5]): Dose-dependent effect
- IC50 (SW-620 [5]; SW-620, 24 h): 7.7 µM
- inhibition (SW-620 [6]): 50%
- inhibition (HCT-116 [7]): 33%
- inhibition (HCT-116 [8]): Active
- inhibition (SW-620 [9]): Active
- Activity (SW480 [10]): Dose-dependent effect
- IC50 (SW480 [10]; SW480, 24 h): 12 µM
- inhibition (SW-620 [11]): Active
- inhibition (SW-620 [12]): 50%
- inhibition (SW-620 [13]): Active
- fold change (FC) (SW-620 [14]): 1.68
- inhibition (HCT-116 [15]): Active
- inhibition (SW480 [16]): Active
- inhibition (SW480 [17]): inactive
- Activity (HCT-116 [18]): Active
- inhibition (SW480 [19]): Active
- Activity (HCT-116 [20]): Active
- IC50 (HCT-116 [21]): 20 µM
- inhibition (HCT-116 [22]): 20%
- IC50 (HCT-116 [23]): 20 µM
- inhibition (SW-620 [24]): Dose-dependent effect
- Activity (SW-620 [25]): Dose-dependent effect
- IC50 (SW-620 [25]; SW-620, 48 h): 7.4 µM
- inhibition (SW-620 [26]): inactive
- inhibition (SW480 [27]): Active
- inhibition (SW480 [28]): Dose-dependent effect

From ChEMBL document CHEMBL3297651, “Plumbagin downregulates Wnt signaling independent of p53 in human colorectal cancer cells” (J Nat Prod, 2014)
